The results in this text go back to ChEMBL document CHEMBL5352499, “Differentiating Inhibition Selectivity and Binding Affinity of Isocitrate Dehydrogenase 1 Variant Inhibitors” (J Med Chem, 2023).

Usually ΔTm stands for the shift of the melting midpoint relative to a reference. In general, Kd refers to the equilibrium constant for the complex coming apart. As a reminder, the IC50 is the midpoint of a concentration-inhibition curve.

Structures are written as SMILES. The source made the active and inactive calls. No cut-off for these calls is given here. Bounds are passed on as bounds.

In experiment [1] the test system is Isocitrate dehydrogenase [NADP] cytoplasmic (Homo sapiens), O75874 [R132H]. To be noted: dose 3-100 µM.
Sequence of Isocitrate dehydrogenase [NADP] cytoplasmic (Homo sapiens), O75874 [R132H] (O75874 whole entry R132H): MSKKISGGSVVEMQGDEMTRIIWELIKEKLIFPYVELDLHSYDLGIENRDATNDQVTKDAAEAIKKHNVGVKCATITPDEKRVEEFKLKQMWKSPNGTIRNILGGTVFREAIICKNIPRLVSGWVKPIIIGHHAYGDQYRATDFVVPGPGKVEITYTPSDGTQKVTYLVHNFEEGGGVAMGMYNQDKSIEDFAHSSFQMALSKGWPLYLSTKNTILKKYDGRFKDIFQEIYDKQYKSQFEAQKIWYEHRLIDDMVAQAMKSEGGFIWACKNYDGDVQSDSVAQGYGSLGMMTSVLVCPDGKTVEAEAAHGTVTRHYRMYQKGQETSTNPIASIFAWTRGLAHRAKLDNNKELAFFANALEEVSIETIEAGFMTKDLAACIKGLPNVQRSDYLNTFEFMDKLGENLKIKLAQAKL
Experiment [2] shares this test system. To be noted: dose 42.0 µM.
Experiment [3] addresses T1, Isocitrate dehydrogenase [NADP] cytoplasmic (Homo sapiens, UniProt O75874, R132H). Description: Binding affinity to human recombinant IDH1 R132H mutant expressed in Escherichia coli BL21(DE3) pLysS cells assessed as dissociation constant by non-denaturing mass spectroscopic analysis.
Experiment [4] concerns the target T2, Isocitrate dehydrogenase [NADP] cytoplasmic (Homo sapiens, UniProt O75874). The conditions noted are these: dose 3-100 µM.
Experiment [5] in a line: Selectivity index, ratio of IC50 for recombinant wildtype IDH1 expressed in Escherichia coli BL21(DE3) pLysS cells to IC50 for recombinant IDH1 R132H mutant (unknown origin) expressed in Escherichia coli BL21(DE3) pLysS cells.
Experiment [6] concerns the target T1, Isocitrate dehydrogenase [NADP] cytoplasmic. Description: Inhibition of recombinant IDH1 R132H mutant (unknown origin) expressed in Escherichia coli BL21(DE3) pLysS cells using 2OG as substrate assessed as 2OG conversion to 2HG incubated for 60 mins in presence of NADPH by spectrophotometric analysis.
Experiment [7] has as its system Isocitrate dehydrogenase [NADP] cytoplasmic (Homo sapiens), O75874 [R132H]. Description: Binding affinity to recombinant IDH1 R132H mutant (unknown origin) expressed in Escherichia coli BL21(DE3) pLysS cells incubated in presence of MgCl2 by ITC assay. An outline of the steps: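 IDH1 R132H homodimer in 50 mM tris–HCl, pH 7.5; 40 μM protein in cell (4% v/v DMSO) titrated at 25 °C with 200 or 400 μM compound (2% or 4% DMSO), 19 injections (0.4 μL, then 2.0 μL × 18, 150 s spacing), 750 rpm; thermodynamic parameters from fitted isotherm.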
A general note: Isothermal titration calorimetry measures the heat released or taken up as one component is titrated into another.

In experiment [8] the target is T2, Isocitrate dehydrogenase [NADP] cytoplasmic. Description: Binding affinity to recombinant wildtype IDH1 (unknown origin) expressed in Escherichia coli BL21(DE3) pLysS cells incubated in presence of MgCl2 by NMR analysis.
Experiment [9] shares this target. Description: Binding affinity to human recombinant IDH1 expressed in Escherichia coli BL21(DE3) pLysS cells assessed as dissociation constant by non-denaturing mass spectroscopic analysis.
In experiment [10] the test system is Isocitrate dehydrogenase [NADP] cytoplasmic (Homo sapiens), O75874 [R132H]. Description: Binding affinity to recombinant IDH1 R132H mutant (unknown origin) expressed in Escherichia coli BL21(DE3) pLysS cells incubated in presence of MgCl2 by NMR analysis.
The target of experiment [11] is T2, Isocitrate dehydrogenase [NADP] cytoplasmic. Description: Binding affinity to recombinant IDH1 (unknown origin) expressed in Escherichia coli BL21(DE3) pLysS cells incubated in presence of MgCl2 by ITC assay. An outline of the steps: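 Homodimeric wt IDH1 in 50 mM tris–HCl, pH 7.5; cell 40 μM protein (4% v/v DMSO), titrant 200 or 400 μM compound (2% or 4% DMSO). 25 °C, stirring 750 rpm, 19 injections (0.4 μL then 18 × 2.0 μL, 150 s apart); thermodynamic parameters fitted from the heats.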

T1 sequence (O75874 2-414 R132H limits assumed): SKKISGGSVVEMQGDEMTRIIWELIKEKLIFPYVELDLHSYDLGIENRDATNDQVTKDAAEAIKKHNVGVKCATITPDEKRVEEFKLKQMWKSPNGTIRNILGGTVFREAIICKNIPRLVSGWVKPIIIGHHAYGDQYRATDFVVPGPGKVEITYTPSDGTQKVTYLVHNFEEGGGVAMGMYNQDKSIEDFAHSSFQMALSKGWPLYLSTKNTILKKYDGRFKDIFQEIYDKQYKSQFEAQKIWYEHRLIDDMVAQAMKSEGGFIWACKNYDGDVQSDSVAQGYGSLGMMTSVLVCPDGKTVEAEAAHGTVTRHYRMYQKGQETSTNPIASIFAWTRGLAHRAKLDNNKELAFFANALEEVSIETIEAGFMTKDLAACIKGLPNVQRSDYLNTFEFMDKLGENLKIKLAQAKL
T2 sequence (O75874 whole entry): as the sequence (O75874 whole entry R132H) above, with H132R counted along it

Take `CC(=O)N1CCN(Cc2ccc([C@H](C)Nc3nccc(N4C(=O)OC[C@@H]4C(C)C)n3)cc2)CC1`: the values for the thermal shift (ΔTm) in experiment [1] and in experiment [2] were 11.7 °C and 11.2 °C, respectively.
Regarding `Cc1ccccc1C(C(=O)NC1CCCCC1)N(C(=O)Cn1ccnc1C)c1cccc(F)c1` (stereo not drawn), the equilibrium dissociation constant (Kd) in experiment [3] is 98 µM.
Take `Cc1ccccc1C(C(=O)NC1CCCCC1)N(C(=O)Cn1cnc2ccccc21)c1cccc(F)c1` (stereo not drawn): the ΔTm is 8.1 °C in experiment [4] and 6.6 °C in [1]. Besides, the Ratio IC50 in experiment [5] was over 556. Moreover, in experiment [6], the 50% inhibitory concentration (IC50) was 0.073 µM.
In the case of `COc1c(C)cc(NC(=O)c2nn(Cc3ccc(F)cc3)c3c2CN(C(=O)c2ccc[nH]2)C[C@]3(C)C(N)=O)cc1C`, the results for the dissociation constant Kd in [3] and in experiment [9] were 23 µM and 24 µM, respectively. The outcome in [7], in experiment [8], in [10] and in experiment [11] was Active.
